# An excerpt weighted towards active compounds, which were near 3.3% of everything screened.
# rCAG binder: binds r(CAG) RNA repeats; r(CAG) RNA repeat, TO-PRO-1 dye displacement fluorescence; inhibition, % at 3 µM; hit rate 1.3% among 370,000; AID 651821;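 active = inhibition above the plate cutoff, the mean of all test compounds on that plate plus 3 SD, cut at about 35% in these data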;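 note: higher means more dye released from RNA so lower well fluorescence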
# PRMT1 inh: PRMT1 (human) inhibition, primary screen | Q99873 | recombinant PRMT1, activity-based probe fluorescence polarization | inhibition, % at 2.79 µM | hit rate 1.3% among 370,000;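 active = inhibition above about 21% made by adding two undisclosed values, limit read from the data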
# SIAE inh: human SIAE inhibition, primary screen; Q9HAT2; SIAE FP-Rh probe binding, fluorescence polarization; inhibition, % at 9.66 µM; hit rate 0.69% among 370,000; AID 1053197;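 active = inhibition above a cutoff: mean of compounds within the control limits plus 3 SD of those, cut at about 17% in these data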
# ABHD4 inh: ABHD4 (mouse) inhibition, primary FP screen; Q8VD66; inhibition, % at 8.92 µM; hit rate 0.54% among 370,000; AID 720543; purified mABHD4, FP-Rh probe fluorescence polarization;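 active = inhibition exceeding the mean over every tested compound plus 3 SD, cut at about 30% in these data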
# Target sequence (Q8VD66 whole entry, looked up): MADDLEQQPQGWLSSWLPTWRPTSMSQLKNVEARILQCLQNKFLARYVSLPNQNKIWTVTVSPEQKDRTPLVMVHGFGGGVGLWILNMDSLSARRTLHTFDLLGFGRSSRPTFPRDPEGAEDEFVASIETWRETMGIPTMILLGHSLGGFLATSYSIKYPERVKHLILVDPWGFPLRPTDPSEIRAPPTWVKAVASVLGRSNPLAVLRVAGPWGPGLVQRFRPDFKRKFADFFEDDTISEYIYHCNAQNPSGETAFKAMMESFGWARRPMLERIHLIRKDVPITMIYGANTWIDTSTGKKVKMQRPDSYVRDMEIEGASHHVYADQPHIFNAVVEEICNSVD
#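 Test system: mABHD4 protein; Read-out basis: % inhibition; Incubation: 45 min + 60 min at 25 °C; Repeats: single replicate; Technique: fluorescence polarization with parallel and perpendicular emission, 525/598 nm; Compound: 8.92 µM, single dose; Benchmarks: full inhibition S159A mutant plus DMSO, zero as sample-well median.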
# TCR-CD3 inh: inhibitors of human TCR-CD3 interaction | TAMRA-labeled TCR probe fluorescence, biochemical | inhibition, % at 9.4 µM | hit rate 0.37% among 360,000 | AID 651800; in the data active = inhibition above about 19%;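 note: recombinant mutant TCR 2C K166C tagged with TAMRA read by polarization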
# rCAG binder conf: r(CAG) RNA repeat binding, confirmation; TO-PRO-1 dye displacement fluorescence; shares compounds with rCAG binder; hit rate 70% among 4,300; inhibition, % at 3 µM;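 active = inhibition above a per-plate cutoff, the mean inhibition of sample wells plus 3 SD, cut at about 35% in these data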;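 note: loss of TO-PRO-1 fluorescence as compound displaces dye from 1x1 AA loop RNA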
# DNA CAG counter: disrupts DNA CAG TO-PRO-1 complex, flagging rCAG hits; AID 652068; shares compounds with rCAG binder; inhibition, % at 3 µM; hit rate 94% among 4,300; d(CAG) DNA oligo TO-PRO-1 dye displacement, fluorescence;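 active = inhibition above its plate's cutoff, the mean test-well inhibition plus 3 SD, cut at about 4.8% in these data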;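 note: hits displace the dye from DNA and so lower well fluorescence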
# DNA CAG DR: counter-screen for rCAG binders: inhibitors of DNA CAG TO-PRO-1 complex | shares compounds with rCAG binder | DNA CAG/GTC duplex TO-PRO-1 dye displacement fluorescence | IC50, µM | hit rate 20% among 250; in the data active = IC50 below about 10 µM
# A number is an active result; - = inactive; . = no result shown.
SMILES,rCAG binder,PRMT1 inh,SIAE inh,ABHD4 inh,TCR-CD3 inh,rCAG binder conf,DNA CAG counter,others
Cc1cccc(NS(=O)(=O)c2nnc(NC(=O)c3ccc(Cl)cc3)s2)c1,37,-,-,-,-,-,12,
CC(C)NC(=O)Nc1ccc2c(c1)C(=O)N([C@H](C)CO)C[C@H](C)[C@@H](CN(C)S(=O)(=O)c1ccccc1)O2,-,-,-,-,-,.,.,
CC(C)c1ccc(NC(=O)Cc2c(C(=O)O)n(C)c3ccccc23)cc1,50.6,-,-,-,-,-,5.8,
COc1ccc(S(=O)(=O)N(C)C[C@H]2Oc3ncc(C#CC4(O)CCCC4)cc3C(=O)N([C@@H](C)CO)C[C@@H]2C)cc1,-,-,-,-,-,.,.,
CC(C)(C)C1CCc2c(sc3nc(SCC(=O)O)nc(N)c23)C1 (stereo unspecified),35.8,-,-,-,-,41.9,10.1,
O=C(NCCc1nc2ccccc2n1CCOc1ccc2cccnc2c1)C1CCCCC1,.,-,-,-,.,.,.,
CN(C)[C@H]1CCN(c2cccc3c2S(=O)(=O)N(C2CC2)CCCO3)C1,-,-,-,-,.,.,.,
CC(C)CN1CN2Cc3ccccc3C2CS1(=O)=O (stereo unspecified),-,-,-,-,.,.,.,
CCCCn1c(O)c(/C=C/C=C/C=Nc2ccccc2)sc1=S,40.0,-,-,-,-,-,18.0,
COc1cc(/C=C(\C#N)c2nc3ccccc3s2)cc([N+](=O)[O-])c1O,-,-,-,-,-,.,.,
CCCCCn1nnnc1C1(C)CCCCC(=O)N1Cc1ccco1 (stereo unspecified),-,-,-,-,.,.,.,
O=C(O)CSc1nc(SCc2ccccc2Cl)nc2c1CCCC2,41.5,-,-,-,-,35.7,11.2,DNA CAG DR=-
CCOC(=O)c1c(NC(=S)Nc2ccccc2)sc2c1CC(C)(C)SC2,-,-,-,-,-,.,.,
O=S(=O)(Nc1ccc(S(=O)(=O)Nc2ncccn2)cc1)c1ccc(Cl)cc1,-,-,-,-,-,.,.,
Cc1nccc(-c2cccc(N/N=C(\C#N)C(=O)c3ccccc3)c2)n1,50.8,-,-,-,-,34.9,9.3,
CCOc1ccc(-n2c(=S)sc3c(=O)[nH]c(SCC(=O)N4CCC(C)CC4)nc32)cc1,-,-,-,-,-,.,.,
CC(C)(C)c1ccc(CC(=O)N2CCC2(C)C(=O)NS(=O)(=O)c2ccc(Cl)cc2)cc1 (stereo unspecified),36.8,-,-,-,-,52.2,17.2,
COc1cccc(/C=C2\CC3(OC(=O)c4ccco4)CCCN2C3)c1 (stereo unspecified),-,-,-,-,.,.,.,
O=C(O)c1ccc(N2N=C(c3ccccc3)CC2c2ccccc2)cc1 (stereo unspecified),44,-,-,-,-,47,12,
O=C(Nc1cc(S(=O)(=O)N2CCOCC2)ccc1O)c1ccc2c(c1)S(=O)(=O)c1ccccc1C2=O,42.5,21.5,-,-,-,68.7,30.7,
O=C(Nc1cc(S(=O)(=O)Nc2ccc(Cl)cc2)ccc1O)c1ccc(S(=O)(=O)N2CCCCCC2)cc1,47,-,-,-,-,73,38,
O=C(Nc1ccccc1C(=O)O)c1cccc(NC(=O)c2ccc(Br)o2)c1,45,-,-,-,-,40,7.8,
CCOC(=O)Cn1cc(CN2CCS(=O)(=O)N(Cc3ccc(F)cc3)C(C(=O)OC)C2)nn1 (stereo unspecified),-,-,-,-,.,.,.,
O=C(c1ccncc1F)N1CCC(n2nnc3ncccc32)CC1,-,-,-,-,.,.,.,
O=C(Nc1cccc(S(=O)(=O)NC2=NCCCCC2)c1)c1cc(-c2ccco2)nc2ccccc12,34.8,-,-,-,-,-,15.7,
SMILES,rCAG binder,PRMT1 inh,SIAE inh,ABHD4 inh,TCR-CD3 inh,rCAG binder conf,DNA CAG counter,others
O=C(O)c1cc(-c2cccc(Cl)c2)nc2nc(N3CCCCC3)sc12,45.9,-,-,-,-,46.9,11.9,DNA CAG DR=-
O=C(Nc1ccc(S(=O)(=O)Nc2cnc3ccccc3n2)cc1)c1cccc(OC(F)F)c1,55,-,-,-,-,35,6.7,
C/C(=N\Nc1ccc(Cl)c(C(=O)O)c1)c1ccc2c(c1)OCO2,-,-,-,-,-,.,.,
C/C(=N\Nc1nc2ccccc2[nH]1)c1ccc(C)o1,-,-,-,-,-,.,.,
Cc1ccc(NC(=O)CSc2sc3c(O)cc(=O)[nH]c3c2C#N)c(F)c1,45,-,-,-,-,-,11,
Cc1ccc(-c2csc(NC(=O)c3cccc(C)c3)c2C(=O)O)cc1,77,-,-,-,-,58,21,
Cc1ccc(CN2C(=O)N/C(=C/c3ccc(-c4ccc(C(=O)O)cc4)o3)C2=O)cc1,-,-,-,-,-,.,.,
CCCc1cc(=O)oc2cc(C)cc(OCC(=O)NC(Cc3ccc(Cl)cc3)C(=O)O)c12 (stereo unspecified),45.5,-,-,-,-,47.2,10.4,DNA CAG DR=-
Cc1ccc(OCc2n[nH]c(=S)n2-c2ccc(Cl)cc2)cc1,-,-,-,-,-,.,.,
CNc1ccccc1,-,-,-,-,-,.,.,
O=[N+]([O-])c1ccc(-c2nc(Nc3ccc(O)cc3)c3ccccc3n2)cc1,37,-,-,-,-,-,10,
Cc1ccc2nc(-c3ccc(NS(=O)(=O)c4ccc(F)cc4)cc3)sc2c1,48,-,-,-,-,60,24,
COc1ccc(C(=O)NC(=S)NNC(=O)c2ccncc2)cc1Br,-,-,-,-,-,.,.,
Cc1ccc(S(=O)(=O)N2CC(C(=O)O)=CC[C@H]2c2ccc(Cl)cc2)cc1,37,-,-,-,-,-,-,
N#Cc1c(SC(C(=O)O)c2ccccc2)nc2c(c1-c1cccs1)CCCC2 (stereo unspecified),67,-,-,-,-,74,28,DNA CAG DR=-
C=CCSc1nnc(NC(=O)c2cccc(S(=O)(=O)N(C)c3ccccc3)c2)s1,48,-,-,-,-,44,14,
Cc1ccc(S(=O)(=O)/N=C2/NC(=O)/C(=C/c3cc([N+](=O)[O-])ccc3O)S2)cc1,88.0,-,-,-,-,66.9,24.6,
CCOC(=O)C1=C(CC)Nc2ccccc2N/C1=N\S(=O)(=O)c1ccc2ccccc2c1,36.0,-,-,-,-,41.4,11.7,
Cc1ccc(CSc2nnc(-c3n[nH]c4c3CCC4)n2N)cc1,-,-,-,-,.,.,.,
